ChEMBL document CHEMBL3808283, “Biological Characterization and in Vivo Assessment of the Activity of a New Synthetic Macrocyclic Antifungal Compound” (J Med Chem, 2016)
In brackets after ≈: the same amount, converted by molar mass. Activity calls are given as the source filed them. The rule behind the calls is not given here.

Key:
Candida albicans [1] = assay: Antifungal activity against fluconazole-susceptible Candida albicans ATCC 90028 in immunocompetent Balb/c mouse candidiasis model assessed as reduction in CFU count in kidney at 8 mg/kg/day, ip regime measured on day 7 post infection; format: functional, organism-based
How it was run: (§1)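 Immunocompetent BALB/c mice, 10 per strain group, received 7 × 10^4 CFU of C. albicans in 200 µL saline via the lateral vein. Fluconazole was given i.p. at 8 mg/kg/day. On day 7, spleen and kidneys were weighed, homogenized, and plated on YPD agar (2 days, 30 °C) for CFU per gram of organ. Analysis used Wilcoxon rank-sum, P<0.05.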

Candida albicans [2] = assay: Antifungal activity against fluconazole-susceptible Candida albicans ATCC 90028 in immunocompetent Balb/c mouse candidiasis model assessed as reduction in CFU count in spleen at 8 mg/kg/day, ip regime measured on day 7 post infection; format: functional, organism-based; how it was run: as §1
Candida albicans [3] = assay: Antifungal activity against azole-susceptible Candida albicans isolate DSY294 in immunocompetent Balb/c mouse candidiasis model assessed as reduction in CFU count in kidney at 8 mg/kg/day, ip regime measured on day 7 post infection; format: functional, organism-based; how it was run: as §1
Candida albicans [4] = assay: Antifungal activity against azole-susceptible Candida albicans isolate DSY294 in immunocompetent Balb/c mouse candidiasis model assessed as reduction in CFU count in spleen at 8 mg/kg/day, ip regime measured on day 7 post infection; format: functional, organism-based; how it was run: as §1
[5] = Drug transport in Candida albicans ATCC 60193 assessed as ABC transpoter-mediated drug accumulation in cytoplasm at 40 uM after 48 hrs by confocal microscopic analysis; format: ADME
How it was run: (§2)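 C. albicans ATCC 60193 or Cry. neoformans treated 48 h with the fluorescent probe at 40 µM from a DMSO solution. Cells were washed twice in PBS, fixed in 4% formaldehyde for 30 min at 4 °C, washed again, spotted on glass slides, dried and mounted. Examined by confocal microscopy, with visible, fluorescent and merged images compared against untreated cells.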

[6] = Drug transport in Cryptococcus neoformans assessed as ABC transpoter-mediated drug accumulation in cytoplasm at 40 uM after 48 hrs by confocal microscopic analysis; format: ADME; how it was run: as §2
[7] = Drug transport in Candida albicans ATCC 60193 with damaged cell wall assessed as ABC transpoter-mediated drug accumulation in cytoplasm at 40 uM after 48 hrs by confocal microscopic analysis; format: ADME; how it was run: as §2
[8] = Drug transport in Cryptococcus neoformans with damaged cell wall assessed as ABC transpoter-mediated drug accumulation in cytoplasm at 40 uM after 48 hrs by confocal microscopic analysis; format: ADME; how it was run: as §2
Candida albicans [9] = assay: Antifungal activity against Candida albicans ATCC 60193 up to 96 hrs by broth dilution assay; format: functional; details: ATCC 60193, 96 h
Candida albicans [10] = assay: Antifungal activity against Candida albicans isolate DSY654 harboring CDR1/2 deletion mutant at 100 ug/ml by serial dilution assay; format: functional, organism-based
How it was run: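 Spot dilution assay: C. albicans cells 10-fold serially diluted from 2 × 10^7 cells/mL, with 5 µL of each dilution spotted onto YEPD agar plates containing the drug.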

[11] = Drug transport in Candida albicans ATCC 60193 assessed as ABC transpoter-mediated drug accumulation at 5 to 80 uM after 24 hrs by confocal microscopic analysis; format: ADME
[12] = Drug transport in Cryptococcus neoformans assessed as ABC transpoter-mediated drug accumulation at 5 to 80 uM after 24 hrs by confocal microscopic analysis; format: ADME

## OC(Cn1cncn1)(Cn1cncn1)c1ccc(F)cc1F
Candida albicans [1]
  Activity: Active
Candida albicans [2]
  Activity: Active
Candida albicans [3]
  Activity: Active
Candida albicans [4]
  Activity: Active

## C/C=C/CNC(=N)NCCCCCCCCN1CCCCCCOc2cc(OCCCNC(=S)Nc3ccc4c(c3)C(=O)OC43c4ccc(O)cc4Oc4cc(O)ccc43)ccc2CNC(=N)NC1=O
[5]
  Drug transport: Active
[6]
  Drug transport: Active
[7]
  Drug transport: Not Active
[8]
  Drug transport: Not Active
Candida albicans [9]
  MIC: 80 µM (≈ 78.1 µg/mL)

## OCCN1CCN(CCCN2c3ccccc3Sc3ccc(C(F)(F)F)cc32)CC1
Candida albicans [10]
  Activity: Active

## CN(C)c1cccc2c(S(=O)(=O)NC(=N)NCCCCCCCCN3CCCCCCCCNC(=N)NC3=O)cccc12
[11]
  Drug transport: Active
[12]
  Drug transport: Active
Candida albicans [9]
  MIC: > 125 µM

## CN(C)c1cccc2c(S(=O)(=O)NCCCCCCCCN3CCCCCCCCNC(=N)NC3=O)cccc12
[11]
  Drug transport: Active
[12]
  Drug transport: Active
Candida albicans [9]
  MIC: > 125 µM
